Assay outcomes from PubChem.
H9c2 protect: cardioprotection against H2O2-induced cell death, primary screen, uHTS, H9c2 cells, ATPLite luminescence. H9c2 cardiomyocytes, H2O2 injury protection, 2 h. hit rate 0.63% among 360,000. protection from H2O2 cell death, % at 20 µM. AID 588492, 2011;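 active = compounds giving at least 50% protection of heart cells from peroxide-induced death in the single-dose screen, raw or plate-pattern-corrected value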
Tn6 DDE FP: inhibitors of Tn6 peptide binding to fibrin DD(E), primary screen, biochemical, fluorescence polarization, human fibrin, Tn6 probe; Fibrinogen beta chain (Homo sapiens), P02675; Fibrin DD(E) TRITC-Tn6 fluorescence polarization displacement; inhibition, % at 8.3 µM; hit rate 0.21% among 370,000; AID 720509, 2013;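 active = inhibition above a per-campaign cutoff: mean of compounds within control limits plus 3 SD, cut at about 15% in these data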
DDE Tn7 FP inh: inhibitors of Tn7 peptide binding to fibrin DD(E), primary screen, biochemical, fluorescence polarization, human fibrin, Tn7 probe; FP displacement of FITC-Tn7 peptide from fibrin DD(E); 0% = median of compound wells per plate; AID 720508, 2013; inhibition, % at 8.3 µM; hit rate 0.13% among 370,000;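 active = inhibition above the mean of compounds falling within the control limits plus 3 SD of them, cut at about 14% in these data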
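assay system = human clot-derived fibrin DD(E) complex | quantity = Fibrin-DD(E) at 2 µM final | timing = 10 min preincubation, 3 h with tracer, room temperature | signal = fluorescence polarization | measure = percent inhibition | benchmarks = high control wells with 10 µM unlabelled Aha-Tn7 peptide (full inhibition) | replicates = singlicate testing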
TAG inh: inhibitors of triacylglycerol accumulation, primary screen, cell-based, uHTS, fluorescence, H9c2; hit rate 0.66% among 230,000; inhibition, % at 12.5 µM; AID 651582, 2012; H9c2 cells, Nile Red lipid (TAG) fluorescence; cells loaded with 200 µM oleic acid;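 active = pattern-corrected inhibition of lipid staining of at least 50% with the nuclear-stain viability signal not falling by more than 50%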
MT1-MMP act inh: blockers of MT1-MMP proenzyme processing, primary screen, HT1080 RFP-PRO-GFP cells, GFP/RFP fluorescence; Matrix metalloproteinase-14 (Homo sapiens), P50281; GFP/RFP ratio fluorescence, overnight; percent of plate control window, DMSO zero; GFP/RFP ratio change, % at 20 µM; hit rate 0.061% among 360,000; AID 651647, 2012;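 active = GFP/RFP ratio change of at least 30% with cell ATP level not reduced by more than half and red fluorescence within 50% of control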
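Material: RFP-PRO-GFP reporter HT1080 cells. Dosing: single-point 20 µM compound, 1% DMSO. Controls: DMSO and RFP-L50D-GFP cell wells. Timing: cells overnight before dosing, compound overnight, 37 °C, 5% CO2. Measure: GFP/RFP fluorescence ratio.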
DAGLB inhibitor: DAGLB lipase inhibitors, primary screen, biochemical, fluorescence, HTS. Diacylglycerol lipase-beta (Homo sapiens), Q8NCG7. HEK293T DAGLB membrane lysate, EnzChek fluorogenic substrate. inhibition, % at 5.17 µM. hit rate 0.059% among 340,000. AID 504411, 2011; in the data active = inhibition above about 34%
Numbers stand for hits; . = inactive; / = no result given. In the library only some 1.4% were active in any assay of this set; here they are far more common.

SMILES	H9c2 protect	Tn6 DDE FP	DDE Tn7 FP inh	TAG inh	MT1-MMP act inh	DAGLB inhibitor
Nc1nc(Nc2cccc3ccccc23)nc(C2CCCC2=O)n1 (centres undefined)	/	.	.	/	/	/
Cc1nc(SCC(=O)NCc2ccc(F)cc2)c2c(=O)n(C)c(=O)n(C)c2n1	53	.	.	.	.	.
COc1ccc(S[C@]2(C(=O)N(C)C)CC(=O)N(C(=O)Nc3ccc(C)c(Cl)c3)[C@@H]2c2ccc(OC)cc2)cc1	/	.	.	/	/	/
COc1ccc2nc(NC(=O)c3ccc([N+](=O)[O-])o3)sc2c1	.	.	.	/	.	.
Cn1c(N)c(C(=O)COC(=O)Cc2ccc(Br)cc2)c(=O)n(C)c1=O	.	.	.	.	.	.
COc1cc(-c2cnc3c(NC=O)cc(-c4ccsc4)cn23)cc(OC)c1OC	56.1	.	.	.	.	/
O=C(OCc1ccccc1)[C@H](Cc1ccccc1)NC(=O)[C@@H]1CC=C[C@@H]2CCN(CCc3ccccc3)C(=O)[C@@H]21	/	.	.	/	/	/
O=C(NN=Cc1ccc(N2CCOCC2)s1)c1ccc([N+](=O)[O-])cc1	62.7	.	.	.	.	.
COc1cc2c(cc1OC)CN(c1nc(-c3cccnc3)nc3ccccc13)CC2	58	.	.	.	.	.
COc1ccc(-c2cc(-c3ccccc3)c(C#N)c(S(C)(=O)=O)n2)cc1	.	.	.	.	.	.
COc1ccc(/C=C/C(=O)NCCCNC(=O)/C=C/c2ccc(OC)c(OC)c2)cc1OC	.	.	.	.	.	.
CCCCCCCCN1C(=O)[C@@H](CC(=O)NCCCCc2ccccc2)C[C@@]2(C(=O)OC)C1=C[C@H](COCc1ccccc1)O[C@@H]2C	/	.	.	/	/	/
COc1cccc(/C=N/n2c(N)nc3ccccc32)c1OC	.	.	.	/	.	.
CCCOc1ccc2[nH]c(C(=O)N/N=C/c3cc(OC)c(OC)c(OC)c3)cc2c1	59	.	.	/	.	.
COc1ccc(CC(=O)Nc2cccc(-c3nnc(-c4ccco4)o3)c2)cc1	.	.	.	.	.	.
Cc1cc(C)c2c(N)c3ccccc3nc2n1	.	.	.	54.9	.	.
C=CCN=C1NC(c2ccc(F)cc2)C(C(=O)OC)=C(C)N1Cc1ccccc1C(F)(F)F (centres undefined)	/	.	.	/	/	/
O=C1NC[C@H](c2ccccc2)OC(=O)[C@H](Cc2ccc(F)cc2)C/C=C\C[C@H]1CC(=O)N(CCO)Cc1ccccc1	94	.	.	.	.	.
Cc1cccc(N(Cc2ccccc2)C(=O)CCl)c1	.	.	.	68	.	.
CCOC(=O)C1(Cc2ccc(Cl)cc2)CCN(Cc2ccon2)CC1	.	.	.	.	.	.
Cc1cc(N=Cc2cc(Br)ccc2O)no1	57	.	.	/	.	.
CCN1C(=O)/C(=C/c2nc3ccccc3c(=O)[nH]2)c2ccccc21	78	.	.	/	.	.
O=C(N/N=C\c1c(O)ccc2ccccc12)c1ccc(O)cc1	.	.	.	.	.	.
COc1ccc(-c2cc(-c3nnc(SCc4cccc5ccccc45)n3N)[nH]n2)cc1	/	.	.	/	/	/
Cc1c(C(=O)NCC2COc3ccccc3O2)oc2ccc(S(=O)(=O)N3CCOCC3)cc12 (centres undefined)	60	.	.	.	.	.
CCOc1ccccc1-c1c2cc(O)c(=O)cc-2oc2cc(O)c(O)cc12	60.1	/	/	/	.	.
COc1ccc(-c2noc(C3CCCN(C(=O)Nc4ccc5c(c4)OCO5)C3)n2)cc1 (centres undefined)	/	.	.	/	/	/
Cc1[nH]c(-c2ccccn2)nc(=S)c1Cl	58.6	.	.	.	.	.
